Our source for the inhibition values is ChEMBL document CHEMBL2406979, “Antitumor activity of 2-hydroxycinnamaldehyde for human colon cancer cells through suppression of β-catenin signaling” (J Nat Prod, 2013).

The experiment deals with HEK293. Briefly: Inhibition of Wnt/beta-catenin (unknown origin) signaling pathway expressed in HEK293 cells assessed as inhibition of TCF4 transcriptional activity at 5 to 40 uM after 24 hrs by TOPflash reporter gene assay. Particulars: Homo sapiens. It counts as cell-based. The essentials: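 HEK293 cells seeded at 1.5 × 10^4 per well and cotransfected (Lipofectamine 2000) with TOPflash luciferase reporter 0.1 μg, Renilla 0.005 μg for normalization, pcDNA β-catenin 0.02 μg and TCF4 expression vector 0.004 μg to activate Wnt; 24 h later treated with compound or solvent for 24 h; dual luciferase read-out, Renilla-normalized, relative to vehicle; triplicate.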
(In a reporter assay the amount or activity of a reporter protein is the signal.)

The source made the active and inactive calls. No cut-off for these calls is given here.

For `COc1ccccc1/C=C/C=O`, the inhibition entry is “Active”.
